# Square brackets hold non-standard residues; d marks the D form. Peptide text beside a SMILES is read from it. ξ: configuration not given here. NMeY = CN[C@@H](Cc1ccc(O)cc1)C(=O)O; NMeF = CN[C@@H](Cc1ccccc1)C(=O)O; ξP = O=C(O)C1CCCN1; Ava = NCCCCC(=O)O
# Assays:
# [1] = biological target: Kappa-type opioid receptor (Cavia porcellus, UniProt P41144); experiment: Displacement of [3H]U69593 from kappa opioid receptor in guinea pig cortices membrane by liquid scintillation counting analysis; format: cell membranes
# Sequence of Kappa-type opioid receptor (P41144 whole entry): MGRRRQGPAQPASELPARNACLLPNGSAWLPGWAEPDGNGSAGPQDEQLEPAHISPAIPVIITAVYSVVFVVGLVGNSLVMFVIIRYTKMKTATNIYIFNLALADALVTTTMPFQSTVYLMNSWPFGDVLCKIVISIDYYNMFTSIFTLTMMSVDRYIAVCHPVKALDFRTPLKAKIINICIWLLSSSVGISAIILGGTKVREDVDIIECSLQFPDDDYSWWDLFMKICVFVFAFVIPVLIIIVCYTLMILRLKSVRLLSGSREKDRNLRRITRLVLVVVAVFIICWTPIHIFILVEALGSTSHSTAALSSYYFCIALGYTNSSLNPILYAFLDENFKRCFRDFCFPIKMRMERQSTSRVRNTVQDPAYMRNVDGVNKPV
# How it was run: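 Competitive radioligand binding at the kappa (KOR) opioid receptor with [3H]-U69,593 as tracer; affinity expressed as Ki.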
# Mu-type opioid receptor = Mu-type opioid receptor (Rattus norvegicus, UniProt P33535); experiment: Displacement of [3H]DAMGO from mu opioid receptor in rat brain membrane by liquid scintillation counting analysis; format: cell membranes
# Sequence of Mu-type opioid receptor (P33535 whole entry): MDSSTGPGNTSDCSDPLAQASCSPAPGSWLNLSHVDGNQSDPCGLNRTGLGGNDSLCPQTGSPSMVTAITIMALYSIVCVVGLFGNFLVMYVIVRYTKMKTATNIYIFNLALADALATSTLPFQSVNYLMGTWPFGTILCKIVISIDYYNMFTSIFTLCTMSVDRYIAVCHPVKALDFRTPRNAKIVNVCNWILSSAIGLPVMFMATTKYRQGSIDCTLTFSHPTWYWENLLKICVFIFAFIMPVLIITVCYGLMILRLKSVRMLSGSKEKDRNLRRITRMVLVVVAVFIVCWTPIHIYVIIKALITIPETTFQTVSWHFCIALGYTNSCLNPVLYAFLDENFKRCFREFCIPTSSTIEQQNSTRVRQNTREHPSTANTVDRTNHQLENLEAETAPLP
# How it was run: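 Competitive radioligand binding at the mu (MOR) opioid receptor with [3H]-DAMGO as tracer; affinity expressed as Ki.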
SMILES,Ki [1] [nM],Ki (Mu-type opioid receptor) [nM]
CC(C)C[C@H]1CNC(=S)N1C[C@H](Cc1ccccc1)N(C)CCN(C)CCN1C[C@H](Cc2ccc(O)cc2)N(C)C1=S,3420,7110
CN[C@H](CNCC(=O)N(C)CCN(C)[C@H](CN[C@H](CN)CC(C)C)Cc1ccccc1)Cc1ccc(O)cc1,1110,1500
CC(C)C[C@H]1CNC(=O)C(=O)N1C[C@H](Cc1ccccc1)N(C)CCN(C)CCN1C[C@H](Cc2ccc(O)cc2)N(C)C(=O)C1=O,94200,15200
CC(C)C[C@H]1CNCCN1C[C@H](Cc1ccccc1)N(C)CCN(C)CCN1CCN(C)[C@@H](Cc2ccc(O)cc2)C1,3120,2650
CC(C)C[C@H]1CNC(=S)N1C[C@H](Cc1ccccc1)N(C)CCN1CCN(C[C@H](Cc2ccc(O)cc2)N(C)C)C1=S,2300,740
CC(C)C[C@H]1CNC(=N)N1C[C@H](Cc1ccccc1)N(C)CCN1CCN(C[C@H](Cc2ccc(O)cc2)N(C)C)C1=N,11300,1080
CC(C)C[C@H]1CNCCN1C[C@H](Cc1ccccc1)N(C)CCN1CCN(C[C@H](Cc2ccc(O)cc2)N(C)C)CC1,3430,1150
CC(C)C[C@H]1CNC(=S)N1C[C@H](Cc1ccccc1)N(C)C[C@@H]1CCCN1C[C@H](Cc1ccc(O)cc1)N(C)C,3320,430
CC(C)C[C@H]1CNC(=O)C(=O)N1C[C@H](Cc1ccccc1)N(C)C[C@@H]1CCCN1C[C@H](Cc1ccc(O)cc1)N(C)C,10600,250
CC(C)C[C@@H](CN)NC[C@H](Cc1ccccc1)N(C)C[C@@H]1CCCN1C[C@H](Cc1ccc(O)cc1)N(C)C,1280,60
CC(C)C[C@H]1CNC(=S)N1C[C@H](Cc1ccccc1)N(C)CCCCCN1C[C@H](Cc2ccc(O)cc2)NC1=S,9480,11000
CC(C)CC(CN)NCC(Cc1ccccc1)N(C)CCCCCNCC(N)Cc1ccc(O)cc1 (stereo not drawn),1620,1790
CC(C)C[C@H](NC(=O)[C@H](Cc1ccccc1)N(C)C(=O)CCCCNC(=O)[C@@H](N)Cc1ccc(O)cc1)C(N)=O (H-Y[Ava][NMeF]L-NH2),22500,38900
CN[C@@H](Cc1ccc(O)cc1)C(=O)N1CCCC1C(=O)N(C)[C@@H](Cc1ccccc1)C(=O)N[C@@H](CC(C)C)C(N)=O (stereo partly drawn) (H-[NMeY][ξP][NMeF]L-NH2),2030,2140

# — ChEMBL document CHEMBL3351968, “Synthesis and analgesic activity of alkylated, reduced and constrained oligoheterocyclic peptidomimetic analogs of Leu-enkephalin” (Bioorg Med Chem Lett, 2014)
